Source: PubChem
The sample as a whole holds a higher share of hits than the screen did.
Yeast lifespan up: extends the lifespan of yeast. inhibition of the nicotinamide effect, % at 10 µM. 130,000 tested, 0.68% active. S. cerevisiae growth with nicotinamide, OD615; deaD strain in restrictive glucose medium. AID 775;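 active means inhibition above a set limit, placed 3 SD over the median of all compounds, cut at about 26% in these data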;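 further: 0% = nicotinamide-treated wells and 100% = cells grown without nicotinamide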
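assay system = DeaD-strain S. cerevisiae | buffer or medium = restrictive glucose medium | reagent = 1.5 mM nicotinamide | compound = 10 µM single point, 0.25% DMSO | incubation = 48 h compound exposure at 30 °C, humidified | signal = OD615 measurement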
PostGolgi yeast: growth inhibition of a yeast mutant, post-Golgi transport screen; post-Golgi transport phenotypic cell assay; inhibition, % at 10 µM; 98,000 tested, 0.9% active;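 further: yeast cells grown in 1536-well plates; yeast grown about 18 h at 30C before absorbance read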
BB579 growth dn: chemicals that inhibit yeast BB579 growth in restrictive medium (lifespan-shortening candidates); S. cerevisiae BB579 growth, OD615, 48 h; inhibition, % at 10 µM; 140,000 tested, 0.51% active; AID 804;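 active means inhibition above a set limit, 3 SD over the mean compound inhibition, cut at about 44% in these data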
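test system = yeast BB579 (DeaD) | buffer or medium = restrictive CSMM-D medium | doses = single compound dose of 10 µM, 0.25% DMSO final | times = 4 h preincubation and 48 h exposure at 30 °C | technique = culture absorbance at 615 nm | benchmarks = amphotericin B 10 µg/mL, positive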
PostGolgi ctrl: yeast control strain growth, post-Golgi counter-screen; 98,000 tested, 5% active; efflux-deficient yeast background strain, growth absorbance A615, 16 h; AID 738; inhibition, % at 10 µM
An asterisk follows results filed as active; x = no result shown. Unless noted, no stated cut-off is given here; in the data, active means inhibition above about 30%; inactive means the rest.

SMILES	Yeast lifespan up	PostGolgi yeast	BB579 growth dn	PostGolgi ctrl
CCOc1ccc2nc(N3CCC(C(=O)N4CCN(c5ccccn5)CC4)CC3)sc2c1	-13	6	8	43*
Cn1nc(C(F)(F)F)c(C#N)c1N1CCN(c2ccccc2)CC1	-4	10	-33	72*
O=C(N/N=C\c1cccc(OC(=O)c2ccco2)c1)c1ccc2c(c1)OCO2	0	x	-42	x
CC(/C=N/n1c(-c2cc(C)[nH]n2)n[nH]c1=S)=C\c1ccccc1	-6	x	-16	x
O=c1oc2ccccc2cc1N1CCOCC1	-1	x	-8	x
CCOC(=O)c1ccccc1NC1c2ccccc2C(=O)N1c1ccc(C)cn1 (centres undefined)	10	-5	-57	48*
CC(C)c1ccc2c(c1)C1Cc3ccccc3C1N2 (centres undefined)	2	x	-43	x
Cc1ccc(S(=O)(=O)N2CCC(=O)N(C(COCc3ccc(C(F)(F)F)cc3)Cc3ccccc3)CC2)cc1 (centres undefined)	2	x	-32	x
CCCNC(=O)c1ccc2c(c1)C1C3CCC(C3)C1C(c1ccccc1)N2 (centres undefined)	20	-3	-95	36*
Cc1ccc(C(=O)OCC(=O)NCc2ccco2)cc1	56*	-9	-29	-7
COc1cc(OC)c(-c2nn3c(-c4ccco4)nnc3s2)cc1OC	-24	4	-38	34*
COc1ccc(/C=C/C(=O)Nc2nc(C)c(C(=O)N(C)C)s2)cc1OC	-1	x	-15	x
OCCNc1ncnc2c1c(-c1ccccc1)c(-c1ccccc1)n2Cc1ccco1	12	27	-40	33*
Cc1ccc(NC(=O)CSc2nnc(C3CCCCC3)n2N)cc1F	-5	31*	7	2
CCOC(=O)c1[nH]c2ccccc2c1NC(=S)Nc1cccc(C)c1	13	x	-20	x
COc1ccccc1OCCn1c(CO)nc2ccccc21	2	-15	-52	4
Cc1cccc(C(=O)N[C@H](C(=O)OCC(=O)NC2CCS(=O)(=O)C2)C(C)C)c1 (some centres undefined)	0	x	-51	x
CC(=O)c1cccc(NC(=O)CCS(=O)(=O)c2cccc3nsnc23)c1	-11	-2	-65	33*
Cc1c(N/N=C(\C#N)C(=O)c2ccc(Cl)cc2)c(=O)n(-c2ccccc2)n1C	3	x	-8	x
O=C(Nc1ccc2c(c1)OCCO2)C1CCN(C(=O)c2ccc(Br)cc2)CC1	-12	7	-25	1
CC(C)c1cc[n+](-c2nc([O-])sc2C=O)cc1	31*	-30	-18	20
O=S(=O)(c1cccc(-c2csc(-c3ccccc3)n2)c1)N1CCOCC1	-6	-6	-12	23
Clc1ccc2[nH]c(-c3ccccc3)cc2c1	-4	-6	-21	42*
CCc1cccc(NC(=O)Cn2ncn3c(cc4ccccc43)c2=O)c1	-9	-8	-73	-6
O=C1C2=C(NC(=S)NC2c2ccc(Cl)cc2)NC(c2ccc(Cl)cc2)N1c1ccc(Cl)cc1 (centres undefined)	-8	4	-50	4
SMILES	Yeast lifespan up	PostGolgi yeast	BB579 growth dn	PostGolgi ctrl
Cc1ccc(C2C(C#N)=C(N)SC(N)=C2C#N)cc1	-9	-4	-24	40*
Cc1ccc(Cl)cc1NC(=O)c1cnn2c1NC(c1ccco1)CC2C(F)(F)F (centres undefined)	-10	41*	-50	58*
O=C(Nc1ccon1)c1cc2ccccc2oc1=O	-15	4	-30	-4
Cc1ccc(/C=N/n2cnc3sc(-c4ccccc4)cc3c2=O)o1	-13	65*	21	2
COc1cnc(SCc2c(Cl)cccc2Cl)nc1Cl	-15	17	-12	34*
C/C(=N\NC(=S)Nc1c(C)cccc1C)c1ccc(OC(F)F)cc1	8	x	-6	x
Cc1ccc(C(=O)/C=C/c2ccc(-c3ccc(C)cc3)o2)cc1	28*	x	-16	x
COCCCNC(=O)C1CCCN(S(=O)(=O)c2ccc(C)cc2)C1 (centres undefined)	x	x	-5	x
CCCOc1ccc(C2c3c(oc4ccccc4c3=O)C(=O)N2CCCN2CCOCC2)cc1 (centres undefined)	7	10	-49	8
COc1cccc(C2CC(c3cccs3)=NN2C(=O)CSC2=NN3CCCC(=O)N=C3S2)c1OC (centres undefined)	-4	1	-27	20
C=CCn1c(=O)c(C(=O)Nc2cccnc2)c(O)c2ccccc21	x	x	-11	x
Cn1c(=O)c(NCCc2ccccc2)c2c3c(cccc31)C(=O)c1ccccc1-2	-5	0	-38	48*
O=C1c2ccccc2C(=O)C1c1ccnc2ccccc12	x	x	42	x
CCOC(=O)COc1ccc2c(c1)C(=O)CC(C)(c1cccnc1)O2 (centres undefined)	-18	4	-36	42*
Cc1cc(Cl)ccc1OC(C)C(=O)Nc1ccccc1N1CCOCC1 (centres undefined)	-7	0	-19	16
Cc1sc2ncnc(Sc3nnc4sc5ccccc5n34)c2c1C	5	x	-29	x
O=C(c1ccco1)N1CCN(c2ncnc3c2[nH]c2ccccc23)CC1	-20	43*	-14	3
Cc1cc(OC(=O)c2ccc(Cl)cc2Cl)nc(C)n1	10	6	-23	-3
C=CCn1c(=O)c(C(=O)NCCc2ccccc2)c(O)c2ccccc21	29*	-1	-79	10
CN1CCN(CC(=O)N(Cc2c(C#N)c3ccccc3n2C)c2ccccc2)CC1	-6	1	-21	34*
O=C(Nc1c(-c2ccccc2)nc2sccn12)c1ccccc1	-10	26	9	-1
N#Cc1ccc(Oc2ccc(-c3nc4ccccc4nc3-c3ccccc3)cc2)cc1C#N	0	x	-5	x
CC(SC1CCCC1)C(=O)NC(C)(C#N)C(C)C (centres undefined)	-12	19	-32	31*
O=C(/C=C/c1ccc(Cl)cc1)N1CCN(c2ccc(Cl)cc2[N+](=O)[O-])CC1	-8	-14	-12	93*
C=C(C)Cn1c(CCCNC(=O)C(C)(C)C)nc2ccccc21	-7	2	-36	4
SMILES	Yeast lifespan up	PostGolgi yeast	BB579 growth dn	PostGolgi ctrl
COc1ccccc1N1CCN(C(=O)COc2ccc(C)cc2Br)CC1	-6	-1	-25	35*
O=C1c2ccccc2-c2onc3ccc(NCc4ccco4)c1c23	-9	-5	32	34*
Cc1ccc(S(=O)(=O)N2CCN(S(=O)(=O)c3ccccc3)C2)cc1	-2	-8	-49	18
Nc1c(C(=O)c2ccc(Br)cc2)oc2ccccc12	-1	x	-30	x
O=C(C#Cc1cccc([N+](=O)[O-])c1)c1ccccc1	20	91*	11	64*
COc1cc(/C=N/N(C)c2ccccc2)cc(Cl)c1O	-13	2	100*	48*
CN1CCc2nc3sc(C(=O)C45CC6CC(CC(C6)C4)C5)c(N)c3cc2C1	37	100*	-9	95*
Cc1ccc(C(=O)/C=C\C(=O)c2ccc(C)cc2)cc1	65*	x	4	x
